# Test results published in ChEMBL document CHEMBL4732034, “Amino alcohol acrylonitriles as broad spectrum and tumour selective cytotoxic agents” (RSC Med Chem, 2021).
# How the values were obtained:
# [1] = Cytotoxicity against human SJG2 cells assessed as growth inhibition measured after 72 hrs by SRB assay; type: functional; settings: SJ-G2
# How it was run: (§1)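 Cancer lines were kept in DMEM with 10% FBS and glutamine at 37 °C, 5% CO2, and seeded at 2500–4000 cells per well in duplicate. Compound (from 40 mM DMSO stocks) was added 24 h after plating and left for 72 h. Cells were TCA-fixed, stained with SRB and read at 540 nm. GI50 came from an eight-point dose-response, using the change from day-0 optical density, with three to four independent replicates.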
# T47D = assay: Cytotoxicity against human T47D cells assessed as growth inhibition measured after 72 hrs by SRB assay; type: functional; how it was run: as §1
# [2] = Selectivity index, ratio of GI50 for human MCF10A cells to GI50 for human MDA-MB-468 cells by SRB assay; type: toxicity; settings: MCF10A cells versus MDA-MB-468 cells, read-out: RatioGI50
# How it was run: (§2)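 Fold selectivity is the MCF10A GI50 divided by the cancer-line GI50. Each GI50 is from the 72 h SRB assay: eight-point dose-response, day-0 optical density baseline, three to four separate replicates.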
# BE(2)-C = assay: Cytotoxicity against human BE2C cells assessed as growth inhibition measured after 72 hrs by SRB assay; type: functional; how it was run: as §1
# NCI-H460 = assay: Cytotoxicity against human H460 cells assessed as growth inhibition measured after 72 hrs by SRB assay; type: functional; how it was run: as §1
# A2780 = assay: Cytotoxicity against human A2780 cells assessed as growth inhibition measured after 72 hrs by SRB assay; type: functional; how it was run: as §1
# [3] = Selectivity index, ratio of GI50 for human MCF10A cells to GI50 for human T47D cells by SRB assay; type: toxicity; settings: MCF10A cells versus T47D cells, read-out: RatioGI50; how it was run: as §2
# HT-29 = assay: Cytotoxicity against human HT29 cells assessed as growth inhibition measured after 72 hrs by SRB assay; type: functional; how it was run: as §1
# MDA-MB-468 = assay: Cytotoxicity against human MDA-MB-468 cells assessed as growth inhibition measured after 72 hrs by SRB assay; type: functional; how it was run: as §1
# [4] = Cytotoxicity against human MCF10A cells assessed as growth inhibition measured after 72 hrs by SRB assay; type: cell-based, MCF-10A
# [5] = Selectivity index, ratio of GI50 for human MCF10A cells to GI50 for human MCF-7 cells by SRB assay; type: toxicity; settings: MCF10A cells versus MCF-7 cells, read-out: RatioGI50; how it was run: as §2
# U-87 MG = assay: Cytotoxicity against human U87 cells assessed as growth inhibition measured after 72 hrs by SRB assay; type: functional, U-87MG ATCC; how it was run: as §1
# A-431 = assay: Cytotoxicity against human A431 cells assessed as growth inhibition measured after 72 hrs by SRB assay; type: functional; how it was run: as §1
# MCF7 = assay: Cytotoxicity against human MCF-7 cells assessed as growth inhibition measured after 72 hrs by SRB assay; type: functional; how it was run: as §1
# DU-145 = assay: Cytotoxicity against human DU-145 cells assessed as growth inhibition measured after 72 hrs by SRB assay; type: functional; how it was run: as §1
# MIA PaCa-2 = assay: Cytotoxicity against human MIA cells assessed as growth inhibition measured after 72 hrs by SRB assay; type: functional; how it was run: as §1
# [6] = Selectivity index, ratio of GI50 for human MCF10A cells to GI50 for human H460 cells by SRB assay; type: toxicity; settings: MCF10A cells versus H460 cells, read-out: RatioGI50; how it was run: as §2
# [7] = biological target: T1, Aryl hydrocarbon receptor (Homo sapiens, UniProt P35869); assay: Activation of AhR in human HT29-Lucia cells expressing secreted Lucia luciferase reporter gene assessed as increase in receptor transactivation by measuring fold increase in reporter activity at 5 uM measured after 48 hrs by luciferase reporter gene assay relative to control; type: cell-based; settings: HT-29, human, read-out: FC
# T1 sequence (P35869 whole entry): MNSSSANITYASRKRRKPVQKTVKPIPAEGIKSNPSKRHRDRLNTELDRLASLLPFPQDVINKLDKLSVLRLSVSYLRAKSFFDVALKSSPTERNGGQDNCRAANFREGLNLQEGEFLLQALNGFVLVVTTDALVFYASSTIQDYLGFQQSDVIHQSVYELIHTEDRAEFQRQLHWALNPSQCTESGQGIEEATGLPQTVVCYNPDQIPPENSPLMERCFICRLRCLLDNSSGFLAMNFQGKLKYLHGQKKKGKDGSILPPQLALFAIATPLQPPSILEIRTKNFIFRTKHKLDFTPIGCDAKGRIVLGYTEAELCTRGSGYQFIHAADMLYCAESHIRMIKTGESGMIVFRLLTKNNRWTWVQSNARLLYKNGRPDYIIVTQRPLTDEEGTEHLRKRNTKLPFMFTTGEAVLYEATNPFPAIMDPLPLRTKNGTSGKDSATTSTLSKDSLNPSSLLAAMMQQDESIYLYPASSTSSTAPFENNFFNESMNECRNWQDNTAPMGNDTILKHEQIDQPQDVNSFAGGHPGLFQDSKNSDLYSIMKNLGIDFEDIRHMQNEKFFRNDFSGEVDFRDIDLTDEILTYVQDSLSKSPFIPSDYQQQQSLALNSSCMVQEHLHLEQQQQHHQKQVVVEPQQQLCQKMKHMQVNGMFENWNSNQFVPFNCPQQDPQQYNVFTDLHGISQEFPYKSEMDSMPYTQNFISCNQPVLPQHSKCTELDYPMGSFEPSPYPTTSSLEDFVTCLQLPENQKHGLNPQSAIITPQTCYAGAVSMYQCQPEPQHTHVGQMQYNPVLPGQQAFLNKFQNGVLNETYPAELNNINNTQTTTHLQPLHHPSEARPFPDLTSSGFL
# How it was run: (§3)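 HT29-Lucia cells (stable secreted Lucia luciferase reporter under a minimal promoter with the human CYP1A1 regulatory sequence, six DREs) were grown without antibiotics for 24 h before compound addition. At 24 and 48 h, supernatant was read by luminescence with QUANTI-Luc. Assays were run twice, and values are fold-change versus DMSO-treated cells. FICZ and CH223191 (5 μM) were included as controls.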
# [8] = biological target: T1, Aryl hydrocarbon receptor; assay: Activation of AhR in human HT29-Lucia cells expressing secreted Lucia luciferase reporter gene assessed as increase in receptor transactivation by measuring fold increase in reporter activity at 5 uM measured after 24 hrs by luciferase reporter gene assay relative to control; type: cell-based; settings: HT-29, human, read-out: FC; how it was run: as §3
# [9] = Selectivity index, ratio of GI50 for human MCF10A cells to GI50 for human HT-29 cells by SRB assay; type: toxicity; settings: MCF10A cells versus HT-29 cells, read-out: RatioGI50; how it was run: as §2
# [10] = Selectivity index, ratio of GI50 for human MCF10A cells to GI50 for human A2780 cells by SRB assay; type: toxicity; settings: MCF10A cells versus A2780 cells, read-out: RatioGI50; how it was run: as §2
smiles,measurement,setting,value
CC(=O)N1CCN(CC(O)COc2ccc(/C=C(\C#N)c3ccc(Cl)c(Cl)c3)cc2)CC1 (racemic),GI50,[1],13 µM
same,GI50,T47D,6.8 µM
same,selectivity ratio,[2],2.7
same,GI50,BE(2)-C,11 µM
same,GI50,NCI-H460,14 µM
same,GI50,A2780,6.9 µM
same,selectivity ratio,[3],2.3
same,GI50,HT-29,8.6 µM
same,GI50,MDA-MB-468,5.9 µM
same,GI50 at 72 h,[4],16 µM
same,selectivity ratio,[5],3
same,GI50,U-87 MG,21 µM
same,GI50,A-431,10 µM
same,GI50,MCF7,5.3 µM
same,GI50,DU-145,15 µM
same,GI50,MIA PaCa-2,16 µM
N#C/C(=C\c1ccc(OCC(O)CN2CCN(c3ccccc3F)CC2)cc1)c1ccc(Cl)c(Cl)c1 (racemic),GI50,[1],18 µM
same,GI50,BE(2)-C,21 µM
same,GI50,NCI-H460,1.6 µM
same,GI50,A2780,17 µM
same,GI50,HT-29,5.4 µM
same,GI50 at 72 h,[4],15 µM
same,selectivity ratio,[6],9.3
same,GI50,U-87 MG,20 µM
same,GI50,A-431,14 µM
same,GI50,MCF7,11 µM
same,GI50,DU-145,18 µM
same,GI50,MIA PaCa-2,24 µM
O=Cc1c2[nH]c3ccccc3c2cc2[nH]c3ccccc3c12,fold induction at 5 µM,[7],4.82
same,fold induction at 5 µM,[8],2.85
CN(C)CC(O)COc1ccc(/C=C(\C#N)c2ccc(Cl)c(Cl)c2)cc1 (racemic),GI50,[1],2.7 µM
same,GI50,BE(2)-C,2.5 µM
same,GI50,NCI-H460,2.8 µM
same,GI50,A2780,2.5 µM
same,GI50,HT-29,0.75 µM
same,GI50 at 72 h,[4],2.8 µM
same,GI50,U-87 MG,3.2 µM
same,GI50,A-431,1.6 µM
same,GI50,MCF7,1.9 µM
same,GI50,DU-145,2.7 µM
same,GI50,MIA PaCa-2,2.3 µM
same,selectivity ratio,[9],3.7
N#C/C(=C\c1ccc(OCC(O)CN2CCCCC2)cc1)c1ccc(Cl)c(Cl)c1 (racemic),GI50,[1],2.5 µM
same,GI50,BE(2)-C,2.5 µM
same,GI50,NCI-H460,3 µM
same,GI50,A2780,2.7 µM
same,GI50,HT-29,0.66 µM
same,GI50 at 72 h,[4],2.5 µM
same,GI50,U-87 MG,3 µM
same,GI50,A-431,2.1 µM
same,GI50,MCF7,2.5 µM
same,GI50,DU-145,2.9 µM
same,GI50,MIA PaCa-2,2.6 µM
same,selectivity ratio,[9],3.8
CC1CCCCN1CC(O)COc1ccc(/C=C(\C#N)c2ccc(Cl)c(Cl)c2)cc1 (racemic),GI50,[1],2.8 µM
same,GI50,BE(2)-C,2.4 µM
same,GI50,NCI-H460,2.7 µM
same,GI50,A2780,2.7 µM
same,GI50,HT-29,0.36 µM
same,GI50 at 72 h,[4],2.5 µM
same,GI50,U-87 MG,2.9 µM
same,GI50,A-431,1.6 µM
same,GI50,MCF7,2.1 µM
same,GI50,DU-145,3 µM
same,GI50,MIA PaCa-2,2.7 µM
same,selectivity ratio,[9],6.9
N#C/C(=C\c1ccc(OCC(O)CNc2ccccc2)cc1)c1ccc(Cl)c(Cl)c1 (racemic),GI50,[1],18 µM
same,GI50,BE(2)-C,13 µM
same,GI50,NCI-H460,14 µM
same,GI50,A2780,4.4 µM
same,GI50,HT-29,10 µM
same,GI50 at 72 h,[4],18 µM
same,GI50,U-87 MG,26 µM
same,GI50,A-431,16 µM
same,GI50,MCF7,13 µM
same,selectivity ratio,[10],4
same,GI50,DU-145,22 µM
same,GI50,MIA PaCa-2,17 µM
N#C/C(=C\c1ccc(OCC(O)CN2CCN(c3ccc(Br)cc3)CC2)cc1)c1ccc(Cl)c(Cl)c1 (racemic),GI50,[1],21 µM
same,GI50,BE(2)-C,40 µM
same,GI50,NCI-H460,> 50 µM
same,GI50,A2780,14 µM
same,GI50,HT-29,16 µM
same,GI50 at 72 h,[4],49 µM
same,GI50,U-87 MG,> 50 µM
same,GI50,A-431,> 50 µM
same,GI50,MCF7,24 µM
same,selectivity ratio,[10],3.5
same,GI50,DU-145,31 µM
same,GI50,MIA PaCa-2,57 µM
Cc1ccccc1/N=N/c1ccc(NC(=O)c2ccnn2C)c(C)c1,fold induction at 5 µM,[7],0.59
same,fold induction at 5 µM,[8],0.69
COc1ccc(NCC(O)COc2ccc(/C=C(\C#N)c3ccc(Cl)c(Cl)c3)cc2)cc1 (racemic),GI50,[1],32 µM
same,GI50,BE(2)-C,41 µM
same,GI50,NCI-H460,16 µM
same,GI50,A2780,17 µM
same,GI50,HT-29,3.7 µM
same,GI50 at 72 h,[4],19 µM
same,selectivity ratio,[5],3.6
same,GI50,U-87 MG,29 µM
same,GI50,A-431,62 µM
same,GI50,MCF7,5.2 µM
same,GI50,DU-145,28 µM
same,GI50,MIA PaCa-2,27 µM
same,selectivity ratio,[9],5.1
N#C/C(=C\c1ccc(OCC(O)CNC23CC4CC(CC(C4)C2)C3)cc1)c1ccc(Cl)c(Cl)c1 (racemic),GI50,[1],2 µM
same,GI50,BE(2)-C,2.2 µM
same,GI50,NCI-H460,1.8 µM
same,GI50,A2780,1.7 µM
same,GI50,HT-29,0.89 µM
same,GI50 at 72 h,[4],2.5 µM
same,GI50,U-87 MG,2.5 µM
same,GI50,A-431,2.1 µM
same,GI50,MCF7,2 µM
same,GI50,DU-145,2.5 µM
same,GI50,MIA PaCa-2,1.9 µM
N#C/C(=C\c1ccc(OCC(O)CN2CCCC2)cc1)c1ccc(Cl)c(Cl)c1 (racemic),GI50,[1],3.7 µM
same,GI50,BE(2)-C,2.8 µM
same,GI50,NCI-H460,3 µM
same,GI50,A2780,2.7 µM
same,GI50,HT-29,1.5 µM
same,GI50 at 72 h,[4],2.9 µM
same,GI50,U-87 MG,5.6 µM
same,GI50,A-431,2.6 µM
same,GI50,MCF7,2.8 µM
same,GI50,DU-145,4.2 µM
same,GI50,MIA PaCa-2,5.6 µM
